Measurements reported in ChEMBL document CHEMBL3739379, “Anti-Candida activity and cytotoxicity of a large library of new N-substituted-1,3-thiazolidin-4-one derivatives” (Eur J Med Chem, 2016).
Values after ≈ are worked out from the molar mass of the structure shown.

Legend:
Format in all cases: functional
Staphylococcus aureus = assay: Antibacterial activity against Staphylococcus aureus after 18 to 22 hrs by broth microdilution method
How it was run: (§1)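 Broth microdilution per NCCLS in Mueller-Hinton II broth; isolates subcultured for purity. Compounds dissolved in DMSO, serial dilutions 256 to 0.5 µg/mL; inoculum 10^5/mL. Controls: organism without compound, medium only. Incubation 18 to 22 h at 35 °C. MIC is the lowest concentration giving complete growth inhibition, read by unaided eye.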

Staphylococcus warneri = assay: Antibacterial activity against Staphylococcus warneri after 18 to 22 hrs by broth microdilution method; how it was run: as §1
Enterococcus faecalis = assay: Antibacterial activity against […] faecalis after 18 to 22 hrs by broth microdilution method; how it was run: as §1
[1] = test system: Staphylococcus haemolyticus; assay: Antibacterial activity against Staphylococcus haemolyticus after 18 to 22 hrs by broth microdilution method; how it was run: as §1
Escherichia coli = assay: Antibacterial activity against Escherichia coli at after 18 to 22 hrs by broth microdilution method; how it was run: as §1
Proteus mirabilis = assay: Antibacterial activity against Proteus mirabilis after 18 to 22 hrs by broth microdilution method; how it was run: as §1
Enterobacter sp. = assay: Antibacterial activity against Enterobacter sp. after 18 to 22 hrs by broth microdilution method; how it was run: as §1
Klebsiella oxytoca = assay: Antibacterial activity against Klebsiella oxytoca after 18 to 22 hrs by broth microdilution method; how it was run: as §1
Candida albicans = assay: Antifungal activity against Candida albicans clinical isolate after 24 hrs by sabouraud dextrose broth based microdilution method
How it was run: (§2)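 Clinical isolates identified by conventional methods and subcultured for purity. Broth microdilution per NCCLS in Sabouraud dextrose broth; compounds dissolved in DMSO and serially diluted; inoculum 10^3/mL. Controls: fungi without compound, medium only. Incubated 24 h at 37 °C. MIC is the lowest concentration with complete growth inhibition by unaided eye. Values are geometric means over isolates per species.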

Nakaseomyces glabratus = assay: Antifungal activity against Candida glabrata clinical isolate after 24 hrs by sabouraud dextrose broth based microdilution method; how it was run: as §2
Candida tropicalis = assay: Antifungal activity against Candida tropicalis clinical isolate after 24 hrs by sabouraud dextrose broth based microdilution method; how it was run: as §2
Pichia kudriavzevii = assay: Antifungal activity against Candida krusei clinical isolate after 24 hrs by sabouraud dextrose broth based microdilution method; how it was run: as §2
Candida parapsilosis = assay: Antifungal activity against Candida parapsilosis clinical isolate after 24 hrs by sabouraud dextrose broth based microdilution method; details: Lodderomyces parapsilosis; how it was run: as §2
[Candida] sake = Antifungal activity against Candida sake clinical isolate after 24 hrs by sabouraud dextrose broth based microdilution method; details: Fermentozyma sake; how it was run: as §2

With C/C(=N\N=C1/SCC(=O)N1Cc1cccc2ccccc12)c1ccccn1 the MIC (Staphylococcus aureus) was greater than 256 µg/mL, the MIC (Staphylococcus warneri) was greater than 256 µg/mL and the MIC (Enterococcus faecalis) was greater than 256 µg/mL. The MIC [1] was greater than 256 µg/mL, the MIC (Escherichia coli) was greater than 256 µg/mL and the MIC (Proteus mirabilis) was greater than 256 µg/mL. It also gave an MIC (Enterobacter sp.) greater than 256 µg/mL, an MIC (Klebsiella oxytoca) greater than 256 µg/mL and an MIC (Candida albicans) of 2 µg/mL (≈ 5.34 µM). It also gave an MIC (Nakaseomyces glabratus) of 2 µg/mL (≈ 5.34 µM), an MIC (Candida tropicalis) of 2 µg/mL (≈ 5.34 µM) and an MIC (Pichia kudriavzevii) of 2 µg/mL (≈ 5.34 µM). It also gave an MIC (Candida parapsilosis) of 2 µg/mL (≈ 5.34 µM) and an MIC ([Candida] sake) of 2 µg/mL (≈ 5.34 µM).

For CCC(CC)=N/N=C1\SCC(=O)N1CN1C(=O)c2ccccc2C1=O, the MIC (Staphylococcus aureus) was greater than 256 µg/mL, the MIC (Staphylococcus warneri) was greater than 256 µg/mL and the MIC (Enterococcus faecalis) was greater than 256 µg/mL. For the same compound, the MIC [1] was greater than 256 µg/mL, the MIC (Escherichia coli) was greater than 256 µg/mL and the MIC (Proteus mirabilis) was greater than 256 µg/mL. It also gave an MIC (Enterobacter sp.) greater than 256 µg/mL, an MIC (Klebsiella oxytoca) greater than 256 µg/mL and an MIC (Candida albicans) of 2 µg/mL (≈ 5.58 µM). For the same compound, the MIC (Nakaseomyces glabratus) was 8 µg/mL (≈ 22.3 µM), the MIC (Candida tropicalis) was 8 µg/mL (≈ 22.3 µM) and the MIC (Pichia kudriavzevii) was 8 µg/mL (≈ 22.3 µM). For the same compound, the MIC (Candida parapsilosis) was 8 µg/mL (≈ 22.3 µM) and the MIC ([Candida] sake) was 8 µg/mL (≈ 22.3 µM).

CCC/C(C)=N/N=C1\SCC(=O)N1Cc1cccc2ccccc12 gave an MIC (Staphylococcus aureus) greater than 256 µg/mL, an MIC (Staphylococcus warneri) greater than 256 µg/mL and an MIC (Enterococcus faecalis) greater than 256 µg/mL. For the same compound, the MIC [1] was greater than 256 µg/mL, the MIC (Escherichia coli) was greater than 256 µg/mL and the MIC (Proteus mirabilis) was greater than 256 µg/mL. The MIC (Enterobacter sp.) was greater than 256 µg/mL, the MIC (Klebsiella oxytoca) was greater than 256 µg/mL and the MIC (Candida albicans) was 2 µg/mL (≈ 5.89 µM). The MIC (Nakaseomyces glabratus) was 2 µg/mL (≈ 5.89 µM), the MIC (Candida tropicalis) was 64 µg/mL (≈ 189 µM) and the MIC (Pichia kudriavzevii) was 2 µg/mL (≈ 5.89 µM). It also gave an MIC (Candida parapsilosis) of 2 µg/mL (≈ 5.89 µM) and an MIC ([Candida] sake) of 16 µg/mL (≈ 47.1 µM).

Compound C/C(=N\N=C1/SCC(=O)N1Cc1cccc2ccccc12)c1cccs1 has an MIC (Staphylococcus aureus) greater than 256 µg/mL, an MIC (Staphylococcus warneri) greater than 256 µg/mL and an MIC (Enterococcus faecalis) greater than 256 µg/mL. The MIC [1] was greater than 256 µg/mL, the MIC (Escherichia coli) was greater than 256 µg/mL and the MIC (Proteus mirabilis) was greater than 256 µg/mL. The MIC (Enterobacter sp.) was greater than 256 µg/mL, the MIC (Klebsiella oxytoca) was greater than 256 µg/mL and the MIC (Candida albicans) was 2 µg/mL (≈ 5.27 µM). The MIC (Nakaseomyces glabratus) was 8 µg/mL (≈ 21.1 µM), the MIC (Candida tropicalis) was 2 µg/mL (≈ 5.27 µM) and the MIC (Pichia kudriavzevii) was 16 µg/mL (≈ 42.2 µM). The MIC (Candida parapsilosis) was 16 µg/mL (≈ 42.2 µM) and the MIC ([Candida] sake) was 2 µg/mL (≈ 5.27 µM).

Compound CC/C(C)=N/N=C1\SCC(=O)N1CN1C(=O)c2ccccc2C1=O has an MIC (Staphylococcus aureus) greater than 256 µg/mL, an MIC (Staphylococcus warneri) greater than 256 µg/mL and an MIC (Enterococcus faecalis) greater than 256 µg/mL. The MIC [1] was greater than 256 µg/mL, the MIC (Escherichia coli) was greater than 256 µg/mL and the MIC (Proteus mirabilis) was greater than 256 µg/mL. It also gave an MIC (Enterobacter sp.) greater than 256 µg/mL, an MIC (Klebsiella oxytoca) greater than 256 µg/mL and an MIC (Candida albicans) of 2 µg/mL (≈ 5.81 µM). The MIC (Nakaseomyces glabratus) was 2 µg/mL (≈ 5.81 µM), the MIC (Candida tropicalis) was 64 µg/mL (≈ 186 µM) and the MIC (Pichia kudriavzevii) was 8 µg/mL (≈ 23.2 µM). The MIC (Candida parapsilosis) was 8 µg/mL (≈ 23.2 µM) and the MIC ([Candida] sake) was 2 µg/mL (≈ 5.81 µM).

C/C(=N\N=C1/SCC(=O)N1CN1C(=O)c2ccccc2C1=O)c1cccs1 showed an MIC (Staphylococcus aureus) greater than 256 µg/mL, an MIC (Staphylococcus warneri) greater than 256 µg/mL and an MIC (Enterococcus faecalis) greater than 256 µg/mL. For the same compound, the MIC [1] was greater than 256 µg/mL, the MIC (Escherichia coli) was greater than 256 µg/mL and the MIC (Proteus mirabilis) was greater than 256 µg/mL. For the same compound, the MIC (Enterobacter sp.) was greater than 256 µg/mL, the MIC (Klebsiella oxytoca) was greater than 256 µg/mL and the MIC (Candida albicans) was 4 µg/mL (≈ 10 µM). It also gave an MIC (Nakaseomyces glabratus) of 32 µg/mL (≈ 80.3 µM), an MIC (Candida tropicalis) of 2 µg/mL (≈ 5.02 µM) and an MIC (Pichia kudriavzevii) of 4 µg/mL (≈ 10 µM). It also gave an MIC (Candida parapsilosis) of 4 µg/mL (≈ 10 µM) and an MIC ([Candida] sake) of 8 µg/mL (≈ 20.1 µM).

Compound O=C1c2ccccc2C(=O)N1CN1C(=O)CS/C1=N\N=C1CCCC1 has an MIC (Staphylococcus aureus) greater than 256 µg/mL, an MIC (Staphylococcus warneri) greater than 256 µg/mL and an MIC (Enterococcus faecalis) greater than 256 µg/mL. For the same compound, the MIC [1] was greater than 256 µg/mL, the MIC (Escherichia coli) was greater than 256 µg/mL and the MIC (Proteus mirabilis) was greater than 256 µg/mL. The MIC (Enterobacter sp.) was greater than 256 µg/mL, the MIC (Klebsiella oxytoca) was greater than 256 µg/mL and the MIC (Candida albicans) was 2 µg/mL (≈ 5.61 µM). The MIC (Nakaseomyces glabratus) was 16 µg/mL (≈ 44.9 µM), the MIC (Candida tropicalis) was 8 µg/mL (≈ 22.4 µM) and the MIC (Pichia kudriavzevii) was 16 µg/mL (≈ 44.9 µM). For the same compound, the MIC (Candida parapsilosis) was 64 µg/mL (≈ 180 µM) and the MIC ([Candida] sake) was 256 µg/mL (≈ 718 µM).

In the case of CC(C)=N/N=C1\SCC(=O)N1Cc1ccc([N+](=O)[O-])cc1, the MIC (Staphylococcus aureus) is reported as greater than 256 µg/mL, the MIC (Staphylococcus warneri) is reported as greater than 256 µg/mL and the MIC (Enterococcus faecalis) is reported as greater than 256 µg/mL. The MIC [1] was greater than 256 µg/mL, the MIC (Escherichia coli) was greater than 256 µg/mL and the MIC (Proteus mirabilis) was greater than 256 µg/mL. For the same compound, the MIC (Enterobacter sp.) was greater than 256 µg/mL, the MIC (Klebsiella oxytoca) was greater than 256 µg/mL and the MIC (Candida albicans) was 4 µg/mL (≈ 13.1 µM). For the same compound, the MIC (Nakaseomyces glabratus) was 4 µg/mL (≈ 13.1 µM), the MIC (Candida tropicalis) was 2 µg/mL (≈ 6.53 µM) and the MIC (Pichia kudriavzevii) was 2 µg/mL (≈ 6.53 µM). For the same compound, the MIC (Candida parapsilosis) was 2 µg/mL (≈ 6.53 µM) and the MIC ([Candida] sake) was 2 µg/mL (≈ 6.53 µM).

O=C1CS/C(=N\N=C2CCCCCCC2)N1Cc1ccc([N+](=O)[O-])cc1 showed an MIC (Staphylococcus aureus) greater than 256 µg/mL, an MIC (Staphylococcus warneri) greater than 256 µg/mL and an MIC (Enterococcus faecalis) greater than 256 µg/mL. It also gave an MIC [1] greater than 256 µg/mL, an MIC (Escherichia coli) greater than 256 µg/mL and an MIC (Proteus mirabilis) greater than 256 µg/mL. The MIC (Enterobacter sp.) was greater than 256 µg/mL, the MIC (Klebsiella oxytoca) was greater than 256 µg/mL and the MIC (Candida albicans) was 4 µg/mL (≈ 10.7 µM). It also gave an MIC (Nakaseomyces glabratus) of 16 µg/mL (≈ 42.7 µM), an MIC (Candida tropicalis) of 8 µg/mL (≈ 21.4 µM) and an MIC (Pichia kudriavzevii) of 16 µg/mL (≈ 42.7 µM). It also gave an MIC (Candida parapsilosis) of 16 µg/mL (≈ 42.7 µM) and an MIC ([Candida] sake) of 16 µg/mL (≈ 42.7 µM).

CC1CCC(=N/N=C2\SCC(=O)N2Cc2cccc3ccccc23)CC1 (centres undefined) gave an MIC (Staphylococcus aureus) greater than 256 µg/mL, an MIC (Staphylococcus warneri) greater than 256 µg/mL and an MIC (Enterococcus faecalis) greater than 256 µg/mL. The MIC [1] was greater than 256 µg/mL, the MIC (Escherichia coli) was greater than 256 µg/mL and the MIC (Proteus mirabilis) was greater than 256 µg/mL. For the same compound, the MIC (Enterobacter sp.) was greater than 256 µg/mL, the MIC (Klebsiella oxytoca) was greater than 256 µg/mL and the MIC (Candida albicans) was 2 µg/mL (≈ 5.47 µM). For the same compound, the MIC (Nakaseomyces glabratus) was 16 µg/mL (≈ 43.8 µM), the MIC (Candida tropicalis) was 128 µg/mL (≈ 350 µM) and the MIC (Pichia kudriavzevii) was 8 µg/mL (≈ 21.9 µM). It also gave an MIC (Candida parapsilosis) of 8 µg/mL (≈ 21.9 µM) and an MIC ([Candida] sake) of 4 µg/mL (≈ 10.9 µM).

Compound O=C1CS/C(=N\N=C\c2cccnc2)N1Cc1ccc([N+](=O)[O-])cc1 has an MIC (Staphylococcus aureus) greater than 256 µg/mL, an MIC (Staphylococcus warneri) greater than 256 µg/mL and an MIC (Enterococcus faecalis) greater than 256 µg/mL. It also gave an MIC [1] greater than 256 µg/mL, an MIC (Escherichia coli) greater than 256 µg/mL and an MIC (Proteus mirabilis) greater than 256 µg/mL. For the same compound, the MIC (Enterobacter sp.) was greater than 256 µg/mL, the MIC (Klebsiella oxytoca) was greater than 256 µg/mL and the MIC (Candida albicans) was 256 µg/mL (≈ 720 µM). For the same compound, the MIC (Nakaseomyces glabratus) was 32 µg/mL (≈ 90 µM), the MIC (Candida tropicalis) was 256 µg/mL (≈ 720 µM) and the MIC (Pichia kudriavzevii) was 128 µg/mL (≈ 360 µM). The MIC (Candida parapsilosis) was 32 µg/mL (≈ 90 µM) and the MIC ([Candida] sake) was 32 µg/mL (≈ 90 µM).
